# According to ChEMBL document CHEMBL4513216, “Probing the Open Global Health Chemical Diversity Library for Multistage-Active Starting Points for Next-Generation Antimalarials” (ACS Infect Dis, 2020):
# Test: Toxicity liver stage against HepG2, at 10uM
# Format: cell-based
# Set-up: test concentration 10 uM, cell line HepG2-A16-CD81EGFP
# Details: human, HepG2-A16-CD81EGFP cells; read-out: INHIBITION
# Summary of the method: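 Uninfected HepG2-A16-CD81EGFP cells, 3 × 10^3 per well, 1536-well, plated on prespotted compound at 10 μM final, parasite-free screening media added to match infected plates; puromycin 10 μM positive, DMSO 0.5% negative; run in parallel with 48 h PbLuc assay at 37 °C, 5% CO2; viability by CellTiter-Glo luminescence, normalized to controls.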
row,SMILES,cytotoxicity at 10 µM
1,FC(F)(F)c1ccccc1CN1CCOC[C@H](Oc2cccnc2)C1,4.3%
2,O=C(NC[C@H]1OC[C@@H](NC2CCCCC2)[C@@H]1O)c1cccs1,-2.36%
3,COc1cccc(CN2CCCCCC2c2cccc(F)c2)c1O (stereo not given),5.02%
4,COc1ccc2c(c1)C(=O)CC1(CCN(Cc3ccc(F)cc3)CC1)O2,16.6%
5,CCOC(=O)C1CCN(C(=O)c2cnn(-c3ccccc3F)c2N)CC1,4.47%
6,O=C(CC1CCCC1)NCCS(=O)(=O)N1CCN(c2ccccn2)CC1,0.766%
7,Cc1ccc(S(=O)(=O)N2CCC(S(=O)(=O)c3nncn3C)CC2)cc1C,-6.9%
8,CN(C)c1ccc2c(c1)CN(C(=O)c1ccnnc1)C2c1cnco1 (stereo not given),0.841%
9,COC[C@H]1CCC[C@]12CN(S(=O)(=O)c1cccs1)CCO2,-1.34%
10,Cn1cc(C2CC(=O)NC23CCN(Cc2nccs2)CC3)cn1 (stereo not given),1.06%
11,CNC(=O)[C@H]1C[C@@H]2CN(C(=O)c3occc3C)C[C@@H]2N1S(C)(=O)=O,-2.95%
12,CCn1cc(NS(=O)(=O)c2ccc(Br)s2)c(C(=O)NCC(C)C)n1,6.86%
13,O=C(c1ccc2c(c1)CCCC2)N1CCn2ncnc2C1,-4.9%
14,CN(C(=O)c1ccc(C#N)cc1)c1nnc(C2CCOC2)s1 (stereo not given),0.36%
15,CCN(CC)C(=O)CN1CCCC1c1nc(C)c2c(n1)N(C)C(=O)CC2 (stereo not given),3.1%
16,NC(=O)c1cc(CC2CCCN(Cc3cnccn3)CC2)ncn1 (stereo not given),-3.97%
17,CN1CCOC(c2cncc(CCC(N)=O)n2)C1 (stereo not given),-2.86%
18,O=C(Cc1cccc(O)c1)N1CCCC(O)(CN2CCCC2)CC1 (stereo not given),-4.68%
19,Cc1cc(O)nc(C2CCCN(CCO)C2)n1 (stereo not given),-14.6%
20,Cc1ccccc1-c1cncc(C2CCN(CC(=O)N(C)C)CC2)n1,-12.5%
21,Cn1ccc(C(=O)N2CCCC(Cc3cccc4cccnc34)C2)n1 (stereo not given),-8.44%
22,Cc1ccc2oc(N3CCN(CC(=O)NC(C)C)CC3)nc2c1,-10.9%
23,CN1CCC(Nc2ccc(F)cc2OCC(F)(F)F)C1=O (stereo not given),-0.898%
24,Cn1cnc(S(=O)(=O)N2CCCCc3ccccc32)c1,-4.62%
25,O=C(Cc1cccs1)NCC(=O)Nc1cn[nH]c1,5.68%
26,NC(=O)CC1CCN(C(=O)NCc2cccc(-n3cccn3)c2)CC1,-2.45%
27,CC(c1ncc(C(C)(C)C)o1)N1CCN(Cc2ccc(Cl)s2)CC1 (stereo not given),-1.21%

row,SMILES,cytotoxicity at 10 µM
1,Cn1cc(C(=O)N2CCCN(c3cccnn3)CC2)c2ccccc21,4%
2,CNC(=O)Cn1cc(Nc2cccc(F)c2C#N)cn1,6.64%
3,CC(Cn1cccn1)C(=O)N1CCCN(Cc2cscn2)CC1 (stereo not given),-13.2%
4,O=C(NCCNC(=O)C1Cc2cc(F)ccc2O1)C1CCCCC1 (stereo not given),4.07%
5,CC(C)N(C)CCNC(=O)N1CCN(Cc2ccon2)CC1,-1.58%
6,Cc1nnc(CN2CCC(c3nc4cc(Cl)ccc4o3)CC2)n1C,-3.49%
7,CCc1cnc(CN(C)C2CCN(CC3CCC3)C2)o1 (stereo not given),-5.99%
8,Cc1cc(NC(=O)CN2CCCC2c2noc(C3CC3)n2)on1 (stereo not given),3.46%
9,Cn1ccc(CNC(=O)N2CCC(C3(C)OCCO3)CC2)c1,3.15%
10,CN(CC(F)(F)F)C(=O)Cn1cc(NC(=O)C(C)(C)C)cn1,3.04%
11,CCOCC(=O)N1C[C@H]2CCC[C@@]2(COC)C1,0.419%
12,CC(=O)N(C)Cc1ncn2c1CN(C(=O)C1CCCO1)CCC2 (stereo not given),-101%
13,Cn1cccc1C(=O)NCc1cn2c(n1)CN(c1ncccn1)CC2,-109%
14,O=C(c1ccnnc1)N1CCc2onc(Cn3cccn3)c2C1,0.529%
15,Cc1ccc(CN2CCCn3c(nc(Cn4ccnc4)cc3=O)C2)s1,4.24%
16,COCCN1CC(=O)c2sc(NCc3ccccc3)nc2C1,-6.77%
17,O=C(c1onc2ccccc12)N1CCC2(CCCNC2)C1 (stereo not given),-1.05%
18,c1ccc(-c2cc(CN3C[C@H]4CC[C@H]3C4)on2)cc1,-5.33%
19,Cc1nc(N2CCCC2C(=O)NCc2ccsc2)nc2ccccc12 (stereo not given),6.03%
20,COc1ccccc1CN1C(=O)O[C@@H]2CN(CC3CC3)C[C@@H]21,1.35%
21,CNc1ncc(CN(C)C(=O)CCc2[nH]nc3c2CCCC3)cn1,3.8%
22,CN1C(=O)CC(C(=O)O)C12CCN(c1ccc3cccc(Cl)c3n1)CC2 (stereo not given),2.1%
23,COCCN(C)CCN1CC2(CCN(C3CCSC3)CC2)OC1=O (stereo not given),-2.28%
24,Cc1ccc2nc(CN3CCN(C4CCCC4)C(=O)C3)cc(O)c2c1,-0.803%
25,CC1(C)CNC(=O)c2nc(C3CCCN(S(C)(=O)=O)C3)[nH]c2C1 (stereo not given),0.611%
26,O=C(c1ccc2ncsc2c1)N1CCC(C(=O)O)(n2cccn2)CC1,6.01%
27,O=c1cc(N2CCOCC2)cnn1CCc1ccc(F)cc1,8.01%

row,SMILES,cytotoxicity at 10 µM
1,N#Cc1cccc(NC2CC(=O)N(Cc3cccc(F)c3)C2)n1 (stereo not given),-94.2%
2,CN(C)c1ncc(CN2CCCC(Nc3ccc4c(c3)OCCO4)C2)s1 (stereo not given),8.12%
3,CN(C)C(=O)c1cn2cc(-c3ccccc3Cl)n(CC3CC3)c(=O)c2n1,-1.43%
4,CCc1ncc(CNCc2cccnc2N(C)C)cn1,-2.62%
5,COc1ccc2c(c1)CCN(Cc1cscn1)CC2,0.0869%
6,COc1cccc2c1OCC(C(=O)N1CCN(S(=O)(=O)N(C)C)CC1)C2 (stereo not given),3.47%
7,Cc1nc2c(c(NCCNC(=O)C(C)C)n1)Cc1ccccc1OC2,4.74%
8,COc1cc(Oc2ccc(C(N)=O)cn2)ccc1CN1CCCC1,-0.398%
9,Cc1cnn(C2(C(=O)O)CCN(Cc3oc4ccccc4c3C)CC2)c1,-5.87%
10,CCOc1ccc(Cl)c(C(=O)NCCC(=O)Nc2ccncc2)n1,-13.9%
11,Cc1nccn1C1CCCN(C(=O)c2cccc(OCC(N)=O)c2)C1 (stereo not given),-13%
12,CN(C)c1cc(CNC(=O)Nc2nccs2)ccn1,2.3%
13,Cc1nccc(CNc2cc(N3CCCC3CO)ncn2)n1 (stereo not given),-14%
14,CCN1CCC(NC(=O)CN2CCc3c(ncn3C3CC3)C2)CC1,-4.8%
15,CNC(=O)c1ccc(C(=O)N2CCC(Nc3cccnn3)CC2)cn1,-19.4%
16,CC(=O)Nc1nc(C(=O)N2CCCCC2Cn2cc(C)cn2)cs1 (stereo not given),-17.1%
17,CC1CN(C(=O)CN(Cc2ccccc2Cl)C2CCCC2)CCO1 (stereo not given),-5.65%
18,CC(=O)N(Cc1noc(C)n1)C1CCN(Cc2cnc(C)s2)C1 (stereo not given),-9.65%
19,CCc1nnsc1C(=O)N1CCCN(Cc2ccc(F)cc2)CC1,-3.69%
20,CCCn1nc(C)c(-c2cncn2CCN(C)C2CCCC2)c1C,4.16%
21,CC(C)CNC(=O)[C@H]1CCS(=O)(=O)[C@@H]2CN(Cc3ccc(F)cc3)C[C@H]12,1.26%
22,O=C([C@H]1COC[C@H]2CN(c3ncc(F)cn3)C[C@H]21)N1CCOCC1,-5.58%
23,O=C(NC1CC1)N1CCOCC2(CCN(Cc3cccs3)C2)C1 (stereo not given),-2.6%
24,CS(=O)(=O)N1CCC2(CC1)NCCn1c(-c3ccccc3)cnc12,3.61%
25,CN(C)C(=O)[C@H]1C[C@@H]2CCN(C3CCOCC3)C[C@@H]2O1,-3.01%
26,Cc1ccc(N2CCC3(CCN(C(=O)c4ccoc4)CC3)CC2)nn1,-0.355%
